Residues, ends and D or L forms follow the SMILES beside them.
Tests used:
ctDNA = experiment: Hoechst; assay type: binding; conditions: Hoechst-bound ctDNA titrated with peptide, fluorescence at 460 nm
L929 cells [1] = experiment: Cellular uptake mechanism by FACS; assay type: cell-based
[2] = system: plasmid DNA (pDNA, 4.7 kb); assay type: binding
pDNA = experiment: DLS and ζ-potential of peptide/pDNA polyplex; assay type: physicochemical
In short: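 Plasmid was pEGFP-C2 (4.7 kb), isolated from E. coli DH5α, with purity checked by A260/A280. It was mixed with peptide (0–25 μM) in Tris-HCl (10 mM, pH 7.4). Hydrodynamic size was measured by dynamic light scattering in a 1 cm quartz cuvette, alongside ζ-potential.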

L929 cells [3] = experiment: Cellular uptake of CF-labeled peptides by FACS; assay type: cell-based; conditions: 10 μM CF-labeled peptide, 6 h incubation
In short: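 L929 cells grown in DMEM with 10% FBS and 1% penicillin-streptomycin, seeded at 50×10^4 cells/well, and cultured 24 h. Treated 6 h with 10 μM carboxyfluorescein-labelled peptide. Washed with PBS (10 mM, pH 7.4), detached with 0.25% trypsin, pellet washed three times with PBS, then analysed by flow cytometry.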

[4] = Polyplex stability against NaCl, agarose gel retardation; assay type: physicochemical; conditions: pDNA condensed with 25 μM peptide, NaCl treatment

## C[C@H](N)C(=O)N[C@@H](C)C(=O)N[C@@H](CCCCN)C(=O)N[C@@H](CCCCN)C(=O)N[C@@H](C)C(=O)N[C@@H](C)C(=O)N[C@@H](C)C(=O)N[C@@H](CCCCN)C(=O)N[C@@H](CCCCN)C(=O)N[C@@H](C)C(=O)N[C@@H](C)C(=O)N[C@@H](C)C(=O)N[C@@H](CCCCN)C(=O)N[C@@H](CCCCN)C(=O)N[C@@H](C)C(=O)N[C@@H](C)C(=O)N[C@@H](C)C(=O)N[C@@H](CCCCN)C(=O)N[C@@H](CCCCN)C(=O)N[C@@H](C)C(N)=O [Ku-A4] (H-AAKKAAAKKAAAKKAAAKKA-NH2; N-terminus assumed)
ctDNA
  peptide concentration for complete Hoechst displacement: 10 µM
L929 cells [1]
  inhibition of cellular uptake by macropinocytosis inhibitor amiloride: 48%
L929 cells [1]; 0.1% NaN3 pre-incubated 1 h before peptide
  reduction of peptide uptake by energy depletion with NaN3: 38%
L929 cells [1]; 1 h pre-incubation at 4 °C then peptide 6 h at 4 °C
  cellular uptake at 4 °C (reduced to): 18%
[2]
  peptide concentration for complete condensation of DNA (gel): 3 µM
pDNA; DLS, pDNA in Tris-HCl 10 mM pH 7.4, higher peptide concentrations (up to 25 μM)
  size of polyplex at higher peptide concentrations: 140 nm
pDNA; DNA 200 ng/mL, 25 μM peptide
  ζ-potential of polyplex at 25 μM peptide: +16.4 mV
L929 cells [3]
  cell penetration efficacy (cellular uptake, FACS): superior cell penetration ability
[4]
  NaCl concentration at which polyplex starts disassembling: 250 mM
